Assay: Toxicity liver stage against HepG2, at 10uM
Assay type: cell-based
Design: test concentration 10 uM, cell line HepG2-A16-CD81EGFP
Settings: human, HepG2-A16-CD81EGFP cells; read-out: INHIBITION
Method in brief: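 Uninfected HepG2-A16-CD81EGFP cells, 3 × 10^3 per well, 1536-well, plated on prespotted compound at 10 μM final, parasite-free screening media added to match infected plates; puromycin 10 μM positive, DMSO 0.5% negative; run in parallel with 48 h PbLuc assay at 37 °C, 5% CO2; viability by CellTiter-Glo luminescence, normalized to controls.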

Structure (SMILES) | cytotoxicity at 10 µM [%]
Cn1c2ccc(F)cc2c2ncn(CCN3CCOCC3)c(=O)c21 | 18.2
CC(C)(O)CN1CC(C)(C)CN(C(=O)CCc2ccccc2)CC1=O | 2.37
CC(=O)N1CC[C@@]2(O)CCCC[C@H]2[C@@H]1c1ccccc1 | 2.41
COC(=O)CNC(=O)c1nc(Br)sc1C(C)C | -172
CCSc1nc(N)c(NC(=O)c2ccc(OC)c(OC)c2)c(=O)[nH]1 | -6.24
COc1ccccc1C(=O)NCC(c1cccn1C)N1CCOCC1 (centres undefined) | 7.11
Cn1cnc(S(=O)(=O)NCC2(O)CCc3ccccc32)c1 (centres undefined) | 11.6
CN(C)C(=O)N1CC2(CCOCC2)c2cc(NC(=O)CCO)ccc21 | -6.13
C[C@@H]1C[C@H]2CN(C(=O)c3cccc4c3OCCO4)C[C@H]2O1 | -0.726
Cc1noc(C)c1CN1CC[C@H]2OCC[C@@H](C(=O)N3CCCO3)[C@H]2C1 | 2
Cc1csc([C@H]2C[C@@H]3CCN(C(=O)c4cnccn4)C[C@H]3O2)n1 | 1.07
O=C1COc2ccc(S(=O)(=O)NCc3ccccc3)c3c2N1CCC3 | -7.48
CC(C)CCn1nc(CNc2ccc(Br)cc2)nc1O | 9.84
Cc1nn(C)c2cnn(CC(=O)NCc3ccc(F)cc3)c12 | 8.27
CC(O)c1cccc(Nc2nc(NCCO)c3ccccc3n2)c1 (centres undefined) | 18.4
CCn1nccc1CNC(=O)Cn1cc2c(n1)c(C)nn2C(C)C | -4.7
c1cncc(CNc2ccccc2-c2nn[nH]n2)c1 | 9.35
CN(C)C(=O)C1(C)CN(Cc2cn(C)c3ccccc23)CCO1 (centres undefined) | 1.78
O=C1CO[C@H]2CN(Cc3cccc(F)c3F)C[C@@H]2N1C1CCOCC1 | -12.3
Cc1cc(C)nc(Nc2cccc(C3CCCN(S(C)(=O)=O)C3)n2)n1 (centres undefined) | -9.62
Cc1cc(C(=O)N2CCCC2c2nc(C)cc(O)n2)on1 (centres undefined) | -15.2
COCCN1CCC(Cc2cncc(-c3ccc(C(=O)O)cc3)n2)C1 (centres undefined) | -0.413
Cc1noc2nc(C3CCN(Cc4ccncc4)CC3)cc(C(F)F)c12 | 6.54
c1c[nH]c2nc(C3CCCNC3)nc-2c1 (centres undefined) | 8.35
c1ccc(-c2nc(CCNCc3cccnc3)co2)cc1 | -5.35
CC(C)(C)c1cc(NC(=O)NCCc2nnc3n2CCC3)c(C#N)s1 | 14.1
CC(=O)N1CCN(c2ccccc2CNc2cc(F)cc(F)c2)CC1 | 3.7

Structure (SMILES) | cytotoxicity at 10 µM [%]
CN(c1ncccc1C#N)C1CCN(CCc2ccncc2)CC1 | 28.7
Cn1cc(-c2ncc(C(=O)NCCCn3ccccc3=O)s2)cn1 | 4.13
Cc1c(Br)cccc1CSc1nnc(CO)n1C | -40.5
CCn1cc(CN2CCCN(C(=O)C3(C#N)CCCCC3)CC2)cn1 | -53.5
CC(C)c1noc(CCC(=O)NCC(c2ccco2)N2CCCC2)n1 (centres undefined) | -9.71
CN1CCCC(N(C)C(=O)c2ccc(NC(=O)c3cc[nH]n3)cc2)C1 (centres undefined) | 0.624
Cc1nc(CNCC2CNc3ccnn3C2)cs1 (centres undefined) | -8.71
Cc1cccc(N2CCN(CCS(=O)(=O)c3ccc(Br)cc3)CC2)c1C | 21.9
CNS(=O)(=O)Cc1cccc(CNc2ccc(Cl)cn2)c1 | -5.71
O=C1C(N2CCOC3(CCCC3)C2)CCN1C1CC1 (centres undefined) | 9.4
COCCNS(=O)(=O)c1ccc(Cl)c(C(=O)N(C)Cc2ccsc2)c1 | -1.39
Cc1nn(C)c2ncc(S(=O)(=O)N3CCCC(C)CC3)cc12 (centres undefined) | 2.6
Cc1cc(C)n(-c2cncc(NCCNC(=O)C3CCCC3)n2)n1 | 3.51
COc1cc(CN(C)C(=O)NCCC(=O)NC2CCCC2)ccc1SC | -8.9
FC(F)(F)C1CCCn2c(CNCc3ccco3)nnc21 (centres undefined) | -9.5
COCc1nc2n(n1)CCCC2Nc1nc(C(C)C)ns1 (centres undefined) | 5.6
Cc1ccc(C2COCCN2C(=O)c2ccc(F)c(F)c2)o1 (centres undefined) | 4.96
CCS(=O)(=O)CCNC(=O)C1(c2cccc(Cl)c2)CC1 | -4
CCc1nnc(CN2CCCC(Cn3nc(C)nc3C)C2)o1 (centres undefined) | 6.81
CC(C)NC(=O)NCC(Cc1ccc(F)cc1)C(N)=O (centres undefined) | 12.8
CC(C)c1nnc2n1CC(CNCc1cccnc1)CC2 (centres undefined) | 6.59
O=S(=O)(C/C=C/c1ccccc1)Cc1nc(C2CC2)no1 | -12.4
Cc1nn(C)c2ncc(CN3CCCCCC3)cc12 | 0.106
NC(=O)C(NC(=O)COC1CCCC1)c1ccccc1 (centres undefined) | 3.25
Cc1csc(N2CCN(Cc3nnsc3Cl)CC2C)n1 (centres undefined) | -59.9
CCOc1cc(F)ccc1NC(=O)NCC(c1cnn(C)c1)N(C)C (centres undefined) | 5.09
CN1CC(C(=O)NCc2cccnc2OCC(F)(F)F)CC1=O (centres undefined) | -6.6
